The subject of data set [1] is RAW264.7. Description: Inhibition of LPS-induced TNFalpha production in mouse RAW264.7 cells at 100 uM incubated for 18 hrs by ELISA method. In kind it is functional. The settings on record: for inhibition at 100 µM: RAW264.7, 18 h. The procedure, abridged: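 RAW 264.7 cells were co-treated with compound plus 10 ng/mL LPS (R595) for 18 h. Supernatant TNF-α was measured by commercial ELISA and compared with cells stimulated with LPS only.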
(In general: An ELISA detects its analyte on a solid surface through an enzyme-linked reagent.)

Data set [2] deals with RAW264.7. Description: Cytotoxicity against mouse RAW264.7 cells at 100 uM incubated for 18 hrs by LDH release assay. Type of data set: cell-based. The settings on record: raw264.7, 18 h. The procedure, abridged:
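RAW 264.7 murine macrophage-like cells were treated with compound for 18 h. Culture supernatants were then collected and assayed for lactate dehydrogenase activity released from dead or dying cells, using a commercial LDH cytotoxicity kit. Vehicle and lysis-buffer controls were included. Data are means ± SD, n = 2.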

Data set [3] relates to RAW264.7. Description: Effect on TNFalpha production in mouse RAW264.7 cells at 100 uM incubated for 18 hrs by ELISA method. In kind it is cell-based. As to conditions: raw264.7, 18 h. The procedure, abridged:
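Compound alone, without LPS, was added to RAW 264.7 murine macrophage-like cells and incubated 18 h. TNF-α in culture supernatants was quantified by commercial ELISA and compared with levels from unstimulated cells.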

Activity calls are given as the source filed them. The rule behind the calls is not given here.

One may read the inhibition as the share of the control response that was lost under treatment.

Turning to `CCCCCCCCCCCC(=O)NCC(C)CC` (stereo not drawn), the inhibition entry in data set [1] was “Active”. The Activity entry in data set [2] and in data set [3] was “Non-toxic” throughout.
Turning to `CCCCCCCCC/C=C/C(=O)NCC(C)C`, the inhibition entry in data set [1] is “Active”. Besides, the Activity result in data set [2] and in data set [3] was “Non-toxic” in each case.
As to `CCCCCCCCC/C=C/C(=O)NCC(C)CC` (stereo not drawn), in data set [1], the inhibition result was “Active”. Further, the Activity entry in data set [2] was “Toxic”; in data set [3], “Non-toxic”.
For `CCCCCCC/C=C/C=C/C(=O)NCC(C)C`, the inhibition entry in data set [1] was “Active”. Further, the Activity result in data set [2] and in data set [3] was “Non-toxic” each time.
For `CCCCCCCCCC(=O)NCC(C)C` [TETRAHYDROPELLITORINE], the inhibition result in data set [1] was “Active”. Further, the Activity result in data set [2] and in data set [3] was “Non-toxic” in each case.
Turning to `CCCCCCCCCCCC(=O)NCCCCCC`, the inhibition entry in data set [1] was “Active”. The Activity result in data set [2] and in data set [3] was “Non-toxic” each time.
For `CCCCCCCCCCCC(=O)NCC(C)C`, the inhibition result in data set [1] was “Active”. Besides, the Activity result in data set [2] and in data set [3] was “Non-toxic” in each case.
Turning to `CCCCCCCCCCCc1nc(C(C)C)cs1`, the inhibition entry in data set [1] was “inactive”. For the same compound, the Activity result in data set [2] was “Non-toxic”.
For `CCCCCCCC(=O)NCC(C)C`, the inhibition entry in data set [1] is “Active”. Besides, the Activity entry in data set [2] and in data set [3] was “Non-toxic” each time.
`CCCCCCCCCCCCNCC(C)C` showed an inhibition at 100 µM in data set [1] of 99.8%. The values for the Activity result in data set [2] and in data set [3] were “Toxic” and “Non-toxic”, respectively.
As to `CCCC(=O)NCC(C)C`, the inhibition entry in data set [1] was “Active”. In addition, the Activity entry in data set [2] and in data set [3] was “Non-toxic” throughout.
With `CCCCCCCCCCCc1nc(CC(C)C)cs1`, in data set [1], the inhibition result is “inactive”. The Activity entry in data set [2] is on record as “Non-toxic”.
For the compound `CCCCCC(=O)NCC(C)C`, the inhibition result in data set [1] is “Active”. The Activity entry in data set [2] and in data set [3] was “Non-toxic” throughout.
Consider `CCCCCCCCCCCC(=O)NCc1ccccc1` [N-BENZYLDODECANAMIDE], for which, in data set [1], the inhibition at 100 µM was 32.4%. Moreover, the Activity result in data set [2] and in data set [3] was “Non-toxic” throughout.
For the compound `CCCCCCCCC/C=C/C(=O)NCc1ccccc1`, in data set [1], the inhibition at 100 µM was 29.8%. For the same compound, the Activity entry in data set [2] and in data set [3] was “Non-toxic” each time.

The record behind these values is ChEMBL document CHEMBL3600295, “Synthesis and biological evaluation of a series of fatty acid amides from Echinacea” (Bioorg Med Chem Lett, 2015).
